Activity calls are given as the source filed them. The rule behind the calls is not given here.
How the values were obtained:
[1] = target: DNA-directed DNA/RNA polymerase mu (Homo sapiens, UniProt Q9NP87); experiment: Inhibition of His-tagged human DNA polymerase mu using poly(dA)/oligo(dT)18 (A/T = 2/1) and dTTP as the DNA template-primer and nucleotide substrate after 60 mins
Procedure, shortened: (§1)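 Compound in DMSO, sonicated 30 s. Premixed 0 °C, 10 min with enzyme (0.05 units) in 50 mM Tris-HCl pH 7.5, 1 mM DTT, 50% glycerol, 0.1 mM EDTA, then added to standard reaction mixture. Template-primers: poly(dA)/oligo(dT)18 (2/1) for pols, oligo(dT)18 for TdT, poly(rA)/oligo(dT)18 for HIV-1 RT, with [3H]dTTP. 60 min at 37 °C (Taq 74 °C). Activity relative to no-inhibitor control; mean ± SE of three experiments.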

[2] = target: DNA polymerase I, thermostable (Thermus aquaticus, UniProt P19821); experiment: Inhibition of Taq polymerase using poly(dA)/oligo(dT)18 (A/T = 2/1) and dTTP as the DNA template-primer and nucleotide substrate at 74 degree C after 60 mins; procedure, shortened: as §1
[3] = target: T7 RNA polymerase (Enterobacteria phage T7, UniProt P00573); experiment: Inhibition of T7 RNA polymerase using salmon sperm DNA and [3H]UTP at 25 degree C after 30 mins by liquid scintillation counting; design: species or system Escherichia phage T7
[4] = target: Inosine-5'-monophosphate dehydrogenase 2 (Mus musculus, UniProt P24547); experiment: Inhibition of mouse IMP dehydrogenase type 2
Procedure, shortened: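 Calf primase of pol α and mouse IMP dehydrogenase type II measured by standard assays per manufacturer's specifications. Activity relative to no-compound control (100%).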

[5] = system: RAW264.7; experiment: Cytotoxicity against mouse RAW264.7 cells at 5 uM; assay type: cell-based; details: raw264.7, 5 µM
[6] = Cytotoxicity against mouse RAW264.7 cells; assay type: cell-based; details: read-out: LD50 (the source's name)
[7] = target: T1, DNA polymerase lambda (Homo sapiens) (UniProt Q9UGP5); experiment: Inhibition of recombinant His-tagged human DNA polymerase lambda using poly(dA)/oligo(dT)18 (A/T = 2/1) and dTTP as the DNA template-primer and nucleotide substrate at 10 uM after 60 mins; procedure, shortened: as §1
T1 sequence (whole entry): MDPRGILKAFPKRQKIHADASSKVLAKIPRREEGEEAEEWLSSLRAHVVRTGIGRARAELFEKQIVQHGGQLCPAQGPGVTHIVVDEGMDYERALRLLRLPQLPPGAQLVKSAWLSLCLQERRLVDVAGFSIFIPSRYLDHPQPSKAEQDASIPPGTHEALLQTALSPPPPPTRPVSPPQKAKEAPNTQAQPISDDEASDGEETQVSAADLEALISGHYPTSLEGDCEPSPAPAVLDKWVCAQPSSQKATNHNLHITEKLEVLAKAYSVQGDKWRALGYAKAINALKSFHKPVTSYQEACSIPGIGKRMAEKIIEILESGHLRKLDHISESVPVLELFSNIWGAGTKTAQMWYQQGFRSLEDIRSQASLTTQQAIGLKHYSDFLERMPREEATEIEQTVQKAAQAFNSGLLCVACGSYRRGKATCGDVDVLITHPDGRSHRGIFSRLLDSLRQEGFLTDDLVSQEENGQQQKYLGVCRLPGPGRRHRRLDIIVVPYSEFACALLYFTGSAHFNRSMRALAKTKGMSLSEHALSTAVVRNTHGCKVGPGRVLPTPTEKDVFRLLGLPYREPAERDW

[8] = Inhibition of rice DNA polymerase lambda using poly(dA)/oligo(dT)18 (A/T = 2/1) and dTTP as the DNA template-primer and nucleotide substrate after 60 mins; design: species or system Oryza sativa; procedure, shortened: as §1
[9] = target: Deoxyribonuclease-1 (Bos taurus, UniProt P00639); experiment: Inhibition of bovine deoxyribonuclease I by agarose gel electrophoresis
[10] = species: Homo sapiens; experiment: Inhibition of histidine-tagged human DNA polymerase gamma using poly(dA)/oligo(dT)18 (A/T = 2/1) and dTTP as the DNA template-primer and nucleotide substrate at 10 uM after 60 mins; procedure, shortened: as §1
[11] = species: Homo sapiens; experiment: Inhibition of histidine-tagged human DNA polymerase gamma using bovine deoxyribonuclease 1-treated DNA and dNTP as the DNA template-primer and nucleotide substrate at 10 uM after 60 mins
[12] = target: T2, DNA polymerase kappa (Homo sapiens) (UniProt Q9UBT6); experiment: Inhibition of C-terminal His6-tagged human DNA polymerase kappa (amino acids 1 to 560) using bovine deoxyribonuclease 1-treated DNA and dNTP as the DNA template-primer and nucleotide substrate at 10 uM after 60 mins
T2 sequence (whole entry): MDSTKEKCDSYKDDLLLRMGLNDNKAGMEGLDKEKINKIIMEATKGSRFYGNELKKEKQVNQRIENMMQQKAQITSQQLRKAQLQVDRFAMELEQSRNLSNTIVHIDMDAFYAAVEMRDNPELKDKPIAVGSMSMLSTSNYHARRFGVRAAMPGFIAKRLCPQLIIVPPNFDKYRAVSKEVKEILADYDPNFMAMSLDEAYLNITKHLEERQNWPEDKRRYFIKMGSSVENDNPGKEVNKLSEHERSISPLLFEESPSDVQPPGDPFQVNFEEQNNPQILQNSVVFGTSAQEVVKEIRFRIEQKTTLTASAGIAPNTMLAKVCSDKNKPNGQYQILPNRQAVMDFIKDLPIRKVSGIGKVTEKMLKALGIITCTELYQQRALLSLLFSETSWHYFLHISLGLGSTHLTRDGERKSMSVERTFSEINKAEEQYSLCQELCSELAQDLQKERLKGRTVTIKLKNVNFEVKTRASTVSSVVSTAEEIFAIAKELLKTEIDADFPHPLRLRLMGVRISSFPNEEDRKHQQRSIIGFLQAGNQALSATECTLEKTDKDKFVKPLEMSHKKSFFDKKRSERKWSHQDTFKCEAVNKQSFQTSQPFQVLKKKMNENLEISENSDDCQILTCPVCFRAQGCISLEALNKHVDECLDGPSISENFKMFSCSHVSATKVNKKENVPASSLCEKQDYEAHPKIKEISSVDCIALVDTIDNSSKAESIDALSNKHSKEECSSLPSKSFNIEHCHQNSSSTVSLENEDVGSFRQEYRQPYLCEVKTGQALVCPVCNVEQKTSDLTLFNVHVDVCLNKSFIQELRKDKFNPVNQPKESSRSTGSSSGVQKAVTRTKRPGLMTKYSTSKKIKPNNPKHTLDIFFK

[13] = Inhibition of histidine-tagged human DNA polymerase gamma using poly(dA)/oligo(dT)18 (A/T = 2/1) and dTTP as the DNA template-primer and nucleotide substrate after 60 mins; procedure, shortened: as §1
[14] = Inhibition of calf DNA polymerase alpha using poly(dA)/oligo(dT)18 (A/T = 2/1) and dTTP as the DNA template-primer and nucleotide substrate after 60 mins; design: species or system Bos taurus; procedure, shortened: as §1
[15] = target: DNA polymerase beta (Rattus norvegicus, UniProt P06766); experiment: Inhibition of rat pol beta using poly(dA)/oligo(dT)18 (A/T = 2/1) and dTTP as the DNA template-primer and nucleotide substrate after 60 mins; procedure, shortened: as §1
[16] = target: DNA polymerase lambda (Homo sapiens, UniProt Q9UGP5); experiment: Inhibition of His-tagged human DNA polymerase lambda using poly(dA)/oligo(dT)18 (A/T = 2/1) and dTTP as the DNA template-primer and nucleotide substrate after 60 mins; procedure, shortened: as §1

Sequence of DNA polymerase I, thermostable (P19821 whole entry): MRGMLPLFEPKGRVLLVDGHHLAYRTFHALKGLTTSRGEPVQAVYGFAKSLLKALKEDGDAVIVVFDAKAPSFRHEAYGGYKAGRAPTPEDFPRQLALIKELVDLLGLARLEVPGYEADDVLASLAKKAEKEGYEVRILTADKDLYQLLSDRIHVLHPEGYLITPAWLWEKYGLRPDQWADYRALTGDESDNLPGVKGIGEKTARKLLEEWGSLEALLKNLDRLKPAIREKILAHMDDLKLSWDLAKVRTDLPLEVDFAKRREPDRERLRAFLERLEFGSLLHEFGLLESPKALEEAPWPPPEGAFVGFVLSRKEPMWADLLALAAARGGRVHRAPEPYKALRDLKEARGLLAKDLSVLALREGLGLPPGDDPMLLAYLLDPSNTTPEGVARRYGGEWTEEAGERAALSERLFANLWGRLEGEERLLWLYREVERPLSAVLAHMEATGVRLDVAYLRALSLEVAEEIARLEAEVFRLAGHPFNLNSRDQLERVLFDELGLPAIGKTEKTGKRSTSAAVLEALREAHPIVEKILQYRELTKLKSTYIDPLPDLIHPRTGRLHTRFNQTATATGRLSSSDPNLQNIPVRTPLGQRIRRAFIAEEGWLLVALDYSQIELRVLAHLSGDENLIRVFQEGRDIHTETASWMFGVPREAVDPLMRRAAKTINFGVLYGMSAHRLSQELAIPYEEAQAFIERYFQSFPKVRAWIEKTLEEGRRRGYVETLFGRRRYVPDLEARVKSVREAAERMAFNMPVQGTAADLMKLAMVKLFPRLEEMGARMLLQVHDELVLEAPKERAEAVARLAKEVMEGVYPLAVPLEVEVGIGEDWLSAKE
Sequence of Inosine-5'-monophosphate dehydrogenase 2 (P24547 whole entry): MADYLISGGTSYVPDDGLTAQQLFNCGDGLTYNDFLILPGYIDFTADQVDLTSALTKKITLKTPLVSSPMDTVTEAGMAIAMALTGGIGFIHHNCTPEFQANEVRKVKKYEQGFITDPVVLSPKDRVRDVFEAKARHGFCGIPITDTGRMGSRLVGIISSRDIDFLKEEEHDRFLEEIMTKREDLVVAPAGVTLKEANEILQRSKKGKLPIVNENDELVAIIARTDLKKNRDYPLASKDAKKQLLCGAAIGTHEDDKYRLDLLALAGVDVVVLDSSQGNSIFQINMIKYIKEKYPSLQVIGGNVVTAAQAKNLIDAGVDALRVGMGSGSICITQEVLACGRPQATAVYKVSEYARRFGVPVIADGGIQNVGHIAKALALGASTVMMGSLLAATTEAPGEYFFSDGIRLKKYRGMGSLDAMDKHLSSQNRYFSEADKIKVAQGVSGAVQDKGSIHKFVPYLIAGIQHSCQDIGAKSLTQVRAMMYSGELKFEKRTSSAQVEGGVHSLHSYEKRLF
Sequence of T7 RNA polymerase (P00573 whole entry): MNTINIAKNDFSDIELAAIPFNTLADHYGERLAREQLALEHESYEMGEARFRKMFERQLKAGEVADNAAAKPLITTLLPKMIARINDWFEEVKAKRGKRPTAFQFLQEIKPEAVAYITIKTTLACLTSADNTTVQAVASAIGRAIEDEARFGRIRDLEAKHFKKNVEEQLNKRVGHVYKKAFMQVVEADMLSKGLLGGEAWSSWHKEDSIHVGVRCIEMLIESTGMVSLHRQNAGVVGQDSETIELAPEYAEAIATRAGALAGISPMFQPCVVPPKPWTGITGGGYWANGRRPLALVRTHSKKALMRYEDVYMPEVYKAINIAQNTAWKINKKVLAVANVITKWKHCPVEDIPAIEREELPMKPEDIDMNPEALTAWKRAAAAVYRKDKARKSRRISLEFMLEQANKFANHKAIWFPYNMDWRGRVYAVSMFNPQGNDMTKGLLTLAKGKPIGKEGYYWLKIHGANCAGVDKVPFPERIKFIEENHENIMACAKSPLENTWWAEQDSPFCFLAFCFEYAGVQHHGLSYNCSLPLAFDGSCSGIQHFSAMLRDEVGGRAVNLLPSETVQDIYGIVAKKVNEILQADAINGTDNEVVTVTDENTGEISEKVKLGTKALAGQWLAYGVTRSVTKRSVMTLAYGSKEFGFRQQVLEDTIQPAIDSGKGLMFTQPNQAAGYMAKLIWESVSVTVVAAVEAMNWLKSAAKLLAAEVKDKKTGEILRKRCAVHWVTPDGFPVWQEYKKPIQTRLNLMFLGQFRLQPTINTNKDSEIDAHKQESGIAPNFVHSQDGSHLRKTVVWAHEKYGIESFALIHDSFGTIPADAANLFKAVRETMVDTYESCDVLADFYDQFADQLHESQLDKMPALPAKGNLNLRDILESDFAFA
Sequence of DNA-directed DNA/RNA polymerase mu (Q9NP87 whole entry): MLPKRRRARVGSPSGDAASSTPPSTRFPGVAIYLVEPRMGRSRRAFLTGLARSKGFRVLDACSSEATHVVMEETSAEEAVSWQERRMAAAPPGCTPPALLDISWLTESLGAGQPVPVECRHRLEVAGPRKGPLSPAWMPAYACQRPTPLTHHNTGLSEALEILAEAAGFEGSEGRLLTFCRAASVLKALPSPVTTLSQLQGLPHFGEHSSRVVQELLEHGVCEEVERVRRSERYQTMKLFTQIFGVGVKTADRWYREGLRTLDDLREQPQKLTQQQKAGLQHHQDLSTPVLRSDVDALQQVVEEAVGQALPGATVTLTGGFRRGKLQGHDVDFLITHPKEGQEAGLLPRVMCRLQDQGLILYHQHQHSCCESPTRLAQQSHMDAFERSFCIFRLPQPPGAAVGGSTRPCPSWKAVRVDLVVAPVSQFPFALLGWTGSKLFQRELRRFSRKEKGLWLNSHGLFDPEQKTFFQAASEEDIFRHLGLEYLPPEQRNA
Sequence of Deoxyribonuclease-1 (P00639 whole entry): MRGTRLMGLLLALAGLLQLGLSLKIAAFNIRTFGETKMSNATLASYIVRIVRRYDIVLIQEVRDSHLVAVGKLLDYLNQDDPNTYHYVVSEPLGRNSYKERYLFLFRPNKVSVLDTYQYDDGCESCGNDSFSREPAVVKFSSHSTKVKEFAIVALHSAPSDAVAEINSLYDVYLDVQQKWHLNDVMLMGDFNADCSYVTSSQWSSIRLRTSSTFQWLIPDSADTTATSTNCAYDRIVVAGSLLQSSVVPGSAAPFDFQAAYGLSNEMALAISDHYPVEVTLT

Row | Compound | IC50 [1] [µM] | IC50 [2] [µM] | IC50 [3] [µM] | IC50 [4] [µM] | Activity [5] | CC50 [6] [µM] | inhibition [7] | IC50 [8] [µM] | IC50 [9] [µM] | inhibition [10] | inhibition [11] | inhibition [12] | IC50 [13] [µM] | IC50 [14] [µM] | IC50 [15] [µM] | IC50 [16] [µM]
1 | CCCCCCCC/C=C\CCCCCCCC(=O)Oc1cccc2c1C(=O)C=CC2=O | 10.8 | > 100 | > 100 | > 100 | Non-toxic | > 10 | Active | > 200 | > 100 | Active | Active | Active | 0.72 | 0.68 | 11.5 | 10.2
2 | CCCCCCCCCCCC(=O)Oc1cccc2c1C(=O)C=CC2=O | 7.9 | > 100 | > 100 | > 100 | Non-toxic | > 10 | Active | > 100 | > 100 | Active | Active | Active | 6.5 | 6.3 | 7.6 | 7

From ChEMBL document CHEMBL1914406, “Inhibitory effect of novel 5-O-acyl juglones on mammalian DNA polymerase activity, cancer cell growth and inflammatory response” (Bioorg Med Chem, 2011)
